Test results taken from publication PMC6315097 (The Korean Journal of Physiology & Pharmacology : Official …, 2018).

Tests used:
db/db mice = assay: 4-week repeated administration in db/db mice; type: in vivo; conditions: 4-week repeated oral dosing
How it was run: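 Male db/db mice, 8 weeks old, 7 per group, allocated by HbA1c and blood glucose after a 16 h fast. Test compound given orally once daily for 28 days. HbA1c measured from tail-vein blood on days 0 and 28. Blood glucose checked twice weekly. Body weight taken daily. OGTT on day 29, 24 h after the last dose: glucose 2 g/kg, samples at −60, 0, 15, 30, 60 and 120 min. Mean±S.E.M.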

male C57BL/6 mice [1] = assay: Total GLP-1 in plasma after glucose loading in normoglycemic mice; type: in vivo; conditions: 30 min after glucose loading
How it was run: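 Fasted (16 h) 8-week-old male C57BL/6 mice, 7 per group, dosed orally with test compound or vehicle 30 min before a 2 g/kg glucose load. Plasma collected from the subclavian vein 30 min after loading. Total GLP-1 measured by multispecies ELISA. One-way ANOVA with Dunnett's test versus vehicle.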

male C57BL/6 mice [2] = assay: Oral glucose tolerance test in normoglycemic mice; type: in vivo
How it was run: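 Male C57BL/6 mice, 8 weeks old, fasted 16 h. Test compound given orally 30 min before a glucose load of 2 g/kg (10 ml/kg). Tail-nick blood glucose read by glucose strip before loading and at 0, 15, 30, 60 and 120 min after. Glucose AUC0–120min calculated by the trapezoidal rule. n=6; mean±S.E.M.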

mice = conditions: cited from earlier work
human SGLT2 = target: T1, human SGLT2 (Homo sapiens, UniProt P31639); assay: [14C]-AMG uptake inhibition in HEK293 cells stably expressing human SGLT2; type: cell-based; conditions: human SGLT2 vs human SGLT1, in vitro
T1 sequence (P31639 1-672): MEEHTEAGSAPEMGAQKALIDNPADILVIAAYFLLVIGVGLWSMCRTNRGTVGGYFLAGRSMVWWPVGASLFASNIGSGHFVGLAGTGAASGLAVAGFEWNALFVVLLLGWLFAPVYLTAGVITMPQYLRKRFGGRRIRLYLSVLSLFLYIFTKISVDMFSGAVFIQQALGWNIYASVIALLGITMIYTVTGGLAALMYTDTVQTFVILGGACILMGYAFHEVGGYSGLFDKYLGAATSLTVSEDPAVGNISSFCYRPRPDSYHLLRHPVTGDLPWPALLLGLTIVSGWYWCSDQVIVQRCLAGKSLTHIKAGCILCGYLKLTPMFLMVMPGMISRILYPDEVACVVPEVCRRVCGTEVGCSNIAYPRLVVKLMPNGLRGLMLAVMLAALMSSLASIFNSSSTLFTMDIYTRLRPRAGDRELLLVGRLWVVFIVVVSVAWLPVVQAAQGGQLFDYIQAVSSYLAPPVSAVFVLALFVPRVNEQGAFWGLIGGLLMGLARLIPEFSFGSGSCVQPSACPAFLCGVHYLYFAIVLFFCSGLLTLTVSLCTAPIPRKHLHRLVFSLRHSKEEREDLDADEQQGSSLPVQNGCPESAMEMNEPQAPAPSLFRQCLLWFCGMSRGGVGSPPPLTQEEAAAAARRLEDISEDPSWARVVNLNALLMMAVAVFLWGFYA

[3] = Pharmacokinetic profiles in male C57BL/6 mice; type: in vivo; conditions: for AUC(0-t): AUC0-24hr
male C57BL/6 mice [4] = assay: Urinary glucose excretion over 24 h in normoglycemic mice; type: in vivo; conditions: single oral dose 3 mg/kg with 2 g/kg glucose, 24 h urine
How it was run: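 Male C57BL/6 mice, 8 weeks old, 3 per group, allocated by body weight and fasted overnight. […] Urine collected in metabolism cages over 24 h. Urine volume and glucose measured by clinical chemistry analyser and normalised to body weight.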

[5] = single oral 1 mg/kg 30 min before glucose 2 g/kg
[6] = male, C57BL/6, mouse, plasma, po
[7] = male, C57BL/6, mouse, plasma, po, 0.3 mg/kg, mice
[8] = male, C57BL/6, mouse, plasma, po, 1 mg/kg, mice

SMILES: CCOc1ccc(Cc2cc([C@@H]3O[C@H](CO)[C@@H](O)[C@H](O)[C@H]3O)ccc2Cl)cc1 [Dapagliflozin, (1S)-1,5-anhydro-1-C-{4-chloro-3-[(4-ethoxyphenyl)methyl]phenyl}-D-glucitol, reference compound]
- change in body weight compared to vehicle-treated db/db mice (db/db mice): did not induce a significant change in body weight
- Total GLP-1 in plasma (male C57BL/6 mice [1]; single oral 1 mg/kg): 15.5 ± 5.7 pM
- effect on blood glucose increases during OGTT (male C57BL/6 mice [2]; [5]): decreased blood glucose increases during OGTT

SMILES: OC[C@H]1O[C@@H](c2ccc(Cl)c(Cc3ccc(O[C@H]4CCOC4)cc3)c2)[C@H](O)[C@@H](O)[C@@H]1O [Empagliflozin]
- reduction of glucose reabsorption (mice; SGLT1 and SGLT2 double-knockout mice): 100%
- inhibition of glucose reabsorption (mice; wild-type mice): 56%

SMILES: CCc1ccc(Cc2cc([C@@H]3O[C@H](CO)[C@@H](O)[C@H](O)[C@H]3O)cc3c2CCC3)cc1 [HM41322, (2S,3R,4R,5S,6R)-2-[7-(4-ethylbenzyl)-2,3-dihydro-1H-inden-5-yl]-6-(hydroxymethyl)tetrahydro-2H-pyran-3,4,5-triol]
- change in body weight compared to vehicle-treated db/db mice (db/db mice): did not induce a significant change in body weight
- Total GLP-1 in plasma (male C57BL/6 mice [1]; single oral 0.3 mg/kg): 15.0 ± 6.6 pM
- Total GLP-1 in plasma (male C57BL/6 mice [1]; single oral 1 mg/kg): 18.0 ± 5.0 pM
- Total GLP-1 in plasma (male C57BL/6 mice [1]; single oral 3 mg/kg, 3 mg/kg): 34.2 ± 9.7 pM
- selectivity for SGLT2 over SGLT1 (human SGLT2): 10 fold
- area under the curve (AUC) of glucose tolerance, OGTT 120 min (male C57BL/6 mice [2]; single oral 0.3 mg/kg 30 min before glucose 2 g/kg): 303.3 ± 60.17 mg·h/dL
- area under the curve (AUC) of glucose tolerance, OGTT 120 min (male C57BL/6 mice [2]; [5]): 228.5 ± 16.96 mg·h/dL
- area under the curve (AUC) of glucose tolerance, OGTT 120 min (male C57BL/6 mice [2]; single oral 3 mg/kg 30 min before glucose 2 g/kg): 170.7 ± 13.14 mg·h/dL
- Tmax [3, 6]: 0.5 h
- half-life [3, 6]: 3.1 h
- AUC(0-t) [3, 7]: 473 ng·h/mL
- Cmax [3, 7]: 142 ng/mL
- AUC(0-t) [3, 8]: 1300 ng·h/mL
- Cmax [3, 8]: 439 ng/mL
- AUC(0-t) ([3]; male, C57BL/6, mouse, plasma, po, 3 mg/kg, mice): 5460 ng·h/mL
- maximum plasma level ([3]; mice, single oral dose 0.1 mg/kg): 142 ng/mL
- Urinary glucose excretion (male C57BL/6 mice [4]): 19.32±1.16 mg/g body weight
